Test results from ChEMBL document CHEMBL4823293, “Fragment-based lead discovery to identify novel inhibitors that target the ATP binding site of pyruvate dehydrogenase kinases” (Bioorg Med Chem, 2021).

Key:
[1] = biological target: T1, [Pyruvate dehydrogenase (acetyl-transferring)] kinase isozyme 4, mitochondrial (Homo sapiens, UniProt Q16654); assay: Inhibition of human PDHK4 co-complexed with porcine PDH using sodium pyruvate, coenzymeA and NAD as substrate preincubated with enzyme complex for 45 mins followed by ATP addition and then later incubated with substrate for 90 mins by absorption spectrophotometric assay
Target sequence in this assay (Q16654 whole entry): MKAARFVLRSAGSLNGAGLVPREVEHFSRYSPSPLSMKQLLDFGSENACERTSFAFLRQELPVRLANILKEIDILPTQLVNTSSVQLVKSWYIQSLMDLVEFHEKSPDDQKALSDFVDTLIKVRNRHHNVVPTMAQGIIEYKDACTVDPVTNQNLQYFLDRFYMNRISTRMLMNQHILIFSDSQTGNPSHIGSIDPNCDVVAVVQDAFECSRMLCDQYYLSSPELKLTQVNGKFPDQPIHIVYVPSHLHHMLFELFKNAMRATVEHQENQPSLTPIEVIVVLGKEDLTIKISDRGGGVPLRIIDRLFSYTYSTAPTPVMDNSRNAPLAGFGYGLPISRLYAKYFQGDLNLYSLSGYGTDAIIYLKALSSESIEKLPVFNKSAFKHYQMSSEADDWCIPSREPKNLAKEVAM

[2] = biological target: T2, [Pyruvate dehydrogenase (acetyl-transferring)] kinase isozyme 2, mitochondrial (Homo sapiens, UniProt Q15119); assay: Inhibition of human PDHK2 co-complexed with porcine PDH using sodium pyruvate, coenzymeA and NAD as substrate preincubated with enzyme complex for 45 mins followed by ATP addition and then later incubated with substrate for 90 mins by absorption spectrophotometric assay
[3] = biological target: T3, Branched-chain alpha-ketoacid dehydrogenase kinase (Homo sapiens, UniProt O14874); assay: Inhibition of human recombinant BCKDK incubated for 60 mins by ADP-Glo kinase assay
[4] = biological target: T1, [Pyruvate dehydrogenase (acetyl-transferring)] kinase isozyme 4, mitochondrial; assay: Inhibition of human PDHK4 assessed as reduction in acetyl-coenzymeA formation by RapidFire mass spectrometry
Outline: (§1)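 PDHK reaction read through downstream PDH product. Reaction mix diluted 25-fold in 0.1% formic acid. Acetyl-CoA captured on graphitic carbon SPE (5 mM ammonium acetate pH 10.0), eluted with buffer/acetonitrile/acetone 50:25:25. […] MRM at 808/79 and 808/408; peak AUC quantified, ATP signal confirming each injection.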
Target sequence in this assay (Q16654 whole entry): as above

[5] = biological target: T2, [Pyruvate dehydrogenase (acetyl-transferring)] kinase isozyme 2, mitochondrial; assay: Inhibition of human PDHK2 assessed as reduction in acetyl-coenzymeA formation by RapidFire mass spectrometry; outline: as §1
[6] = biological target: T1, [Pyruvate dehydrogenase (acetyl-transferring)] kinase isozyme 4, mitochondrial; assay: Inhibition of human PDHK4 assessed as reduction in acetyl-coenzymeA formation at IC50 by RapidFire mass spectrometry relative to control; outline: as §1
Target sequence in this assay (Q16654 whole entry, looked up): as the sequence (Q16654 whole entry) above

[7] = biological target: [Pyruvate dehydrogenase (acetyl-transferring)] kinase isozyme 3, mitochondrial (Homo sapiens, UniProt Q15120); assay: Inhibition of human PDHK3 co-complexed with porcine PDH using sodium pyruvate, coenzymeA and NAD as substrate preincubated with enzyme complex for 45 mins followed by ATP addition and then later incubated with substrate for 90 mins by absorption spectrophotometric assay
Sequence of [Pyruvate dehydrogenase (acetyl-transferring)] kinase isozyme 3, mitochondrial (Q15120 whole entry): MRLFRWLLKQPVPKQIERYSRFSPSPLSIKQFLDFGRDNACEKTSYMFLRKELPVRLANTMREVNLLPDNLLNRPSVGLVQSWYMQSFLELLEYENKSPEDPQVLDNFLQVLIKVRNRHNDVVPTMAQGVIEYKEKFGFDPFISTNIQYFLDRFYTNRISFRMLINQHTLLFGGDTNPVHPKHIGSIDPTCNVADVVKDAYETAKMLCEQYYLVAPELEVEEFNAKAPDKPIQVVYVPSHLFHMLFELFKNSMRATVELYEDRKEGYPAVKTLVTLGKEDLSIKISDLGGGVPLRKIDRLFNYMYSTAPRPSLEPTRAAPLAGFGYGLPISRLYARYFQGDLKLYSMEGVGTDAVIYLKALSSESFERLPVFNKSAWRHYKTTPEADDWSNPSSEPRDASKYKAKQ
Outline: (§2)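 Recombinant human PDHK mixed with porcine PDH complex, held overnight at 4 °C to form PDH/PDHK complex. Inhibitor plus 0.3 or 10 µM ATP, 45 min at room temperature. Then 5.0 mM CoA, 5.0 mM pyruvate, 12 mM NAD added, 90 min at room temperature. NADH A340 taken before and after; IC50 from Hill-type curve fit against 0% and 100% activity controls.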

[8] = biological target: [Pyruvate dehydrogenase (acetyl-transferring)] kinase isozyme 1, mitochondrial (Homo sapiens, UniProt Q15118); assay: Inhibition of human PDHK1 co-complexed with porcine PDH using sodium pyruvate, coenzymeA and NAD as substrate preincubated with enzyme complex for 45 mins followed by ATP addition and then later incubated with substrate for 90 mins by absorption spectrophotometric assay; outline: as §2
Sequence of [Pyruvate dehydrogenase (acetyl-transferring)] kinase isozyme 1, mitochondrial (Q15118 whole entry): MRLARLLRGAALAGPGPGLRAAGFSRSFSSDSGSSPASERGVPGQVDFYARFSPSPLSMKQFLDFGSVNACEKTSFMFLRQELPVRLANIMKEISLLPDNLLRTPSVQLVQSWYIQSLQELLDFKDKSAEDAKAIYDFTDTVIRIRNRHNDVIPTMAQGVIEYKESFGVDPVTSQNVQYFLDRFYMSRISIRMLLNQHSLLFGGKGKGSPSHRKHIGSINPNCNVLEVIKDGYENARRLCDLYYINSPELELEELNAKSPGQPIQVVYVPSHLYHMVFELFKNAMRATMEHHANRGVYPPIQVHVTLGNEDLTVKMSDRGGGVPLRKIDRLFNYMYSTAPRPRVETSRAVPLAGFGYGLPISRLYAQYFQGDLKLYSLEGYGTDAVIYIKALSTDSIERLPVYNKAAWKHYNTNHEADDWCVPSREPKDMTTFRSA

[9] = biological target: Heat shock protein HSP90 (Homo sapiens) (UniProt P07900+P08238); assay: Inhibition of HSP90 (unknown origin) at 30 uM using labelled geldanamycin by fluorescence polarization assay; assay type: protein assay
Outline: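 Competitive fluorescence polarization with labelled geldanamycin probe, run as a commercial HSP90 assay kit; read as percent inhibition at a single concentration.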

[10] = biological target: T3, Branched-chain alpha-ketoacid dehydrogenase kinase; assay: Inhibition of human recombinant BCKDK at 500 uM incubated for 60 mins by ADP-Glo kinase assay
Outline: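 Human recombinant BCKDK with inhibitor and 0.2 µM ATP, 60 min at 37 °C. ADP-Glo reagent 40 min at room temperature to stop and deplete ATP, then detection reagent 40 min to convert ADP to ATP; luminescence read.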

[11] = biological target: Microtubule-associated serine/threonine-protein kinase 1 (Homo sapiens) (UniProt Q9Y2H9); assay: Inhibition of human partial length wild type MAST1 (S346 to V730 residues) expressed in mammalian expression system at 10 uM by KINOMEscan analysis
Sequence of Microtubule-associated serine/threonine-protein kinase 1 (Homo sapiens) (Q9Y2H9 whole entry, looked up, the tested form may be a part): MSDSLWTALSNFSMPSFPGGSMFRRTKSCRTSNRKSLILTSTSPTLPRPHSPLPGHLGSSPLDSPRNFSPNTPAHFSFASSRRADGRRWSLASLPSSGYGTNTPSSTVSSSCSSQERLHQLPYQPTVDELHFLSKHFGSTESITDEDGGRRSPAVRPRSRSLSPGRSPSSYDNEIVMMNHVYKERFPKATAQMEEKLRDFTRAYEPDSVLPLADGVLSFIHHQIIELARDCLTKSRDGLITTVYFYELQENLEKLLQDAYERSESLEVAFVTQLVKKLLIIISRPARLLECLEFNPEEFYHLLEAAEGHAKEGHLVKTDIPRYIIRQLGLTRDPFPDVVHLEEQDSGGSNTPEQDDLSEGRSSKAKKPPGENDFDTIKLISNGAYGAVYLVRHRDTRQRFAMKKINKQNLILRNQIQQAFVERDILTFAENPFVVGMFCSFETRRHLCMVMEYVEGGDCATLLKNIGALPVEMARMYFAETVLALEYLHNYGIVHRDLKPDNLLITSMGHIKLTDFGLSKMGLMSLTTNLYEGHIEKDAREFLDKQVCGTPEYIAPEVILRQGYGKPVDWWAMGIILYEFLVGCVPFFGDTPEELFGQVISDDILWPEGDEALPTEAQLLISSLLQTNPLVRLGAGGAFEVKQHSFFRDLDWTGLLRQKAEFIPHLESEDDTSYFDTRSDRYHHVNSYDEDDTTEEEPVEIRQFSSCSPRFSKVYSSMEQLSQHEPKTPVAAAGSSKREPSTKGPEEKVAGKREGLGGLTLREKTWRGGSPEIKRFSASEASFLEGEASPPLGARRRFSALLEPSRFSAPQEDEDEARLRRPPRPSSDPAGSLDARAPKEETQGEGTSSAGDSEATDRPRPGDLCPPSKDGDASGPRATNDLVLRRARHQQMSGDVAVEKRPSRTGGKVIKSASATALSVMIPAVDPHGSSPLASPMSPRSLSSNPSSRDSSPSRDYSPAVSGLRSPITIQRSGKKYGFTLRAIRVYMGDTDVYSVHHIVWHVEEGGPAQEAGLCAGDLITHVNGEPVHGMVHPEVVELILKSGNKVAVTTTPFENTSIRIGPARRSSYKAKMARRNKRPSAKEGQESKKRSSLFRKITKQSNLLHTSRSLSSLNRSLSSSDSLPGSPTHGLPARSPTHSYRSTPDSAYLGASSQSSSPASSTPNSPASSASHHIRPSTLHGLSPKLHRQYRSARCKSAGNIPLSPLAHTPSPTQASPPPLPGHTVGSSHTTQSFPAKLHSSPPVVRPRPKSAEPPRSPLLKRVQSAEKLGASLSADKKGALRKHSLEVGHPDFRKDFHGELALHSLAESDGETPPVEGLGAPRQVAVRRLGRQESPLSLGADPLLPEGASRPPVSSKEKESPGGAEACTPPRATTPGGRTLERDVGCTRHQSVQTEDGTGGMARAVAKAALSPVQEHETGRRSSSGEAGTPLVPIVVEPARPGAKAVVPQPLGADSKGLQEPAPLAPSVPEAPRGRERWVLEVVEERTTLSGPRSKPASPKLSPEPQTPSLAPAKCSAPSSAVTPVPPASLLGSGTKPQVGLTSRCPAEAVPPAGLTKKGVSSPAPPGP
Outline: (§3)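 Competition-binding KINOMEscan service panel of 59 kinases; percent inhibition at 10 µM.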

[12] = biological target: Serine/threonine-protein kinase mTOR (Homo sapiens) (UniProt P42345); assay: Inhibition of human partial length wild type mTOR (L1382 to W2549 residues) expressed in mammalian expression system at 10 uM by KINOMEscan analysis; outline: as §3

SMILES | IC50 [1] [µM] | IC50 [2] [µM] | also measured
Cc1cnc2[nH]c3c(C4CC4)cccc3c2c1 | 12 | 2 | 
CCCc1[nH]c2nc(C)ncc2c1Cl | 11 | 1.8 | 
Cc1cnc2[nH]c3c(C4CC4)cccc3c2n1 | 5.9 | 0.71 | IC50 [3]: > 300 µM
c1cnc2[nH]c3c(C4CC4)cccc3c2c1 | > 300 | 3.5 | 
C/C=C/c1[nH]c2nc(C)nc(Cl)c2c1Cl | 8 | 1.5 | 
COC(=O)c1ccc(O)cc1O [METHYL 2,4-DIHYDROXYBENZOATE] |  |  | IC50 [4]: 345 µM; IC50 [5]: 192 µM
CCCc1[nH]c2nc(C)ncc2c1C | > 30 | 14.7 | 
O=C1Cc2ccccc2N1 [OXINDOLE] |  |  | inhibition [6]: 29%; IC50 [4]: > 2000 µM; IC50 [5]: 958 µM
CCCc1[nH]c2nc(C)ncc2c1C#N | > 30 | > 30 | 
CNC(=O)c1[nH]c2nc(C)nc(Cl)c2c1C | > 100 | 42.8 | 
CC1(C)C(=O)Nc2c(N)cccc21 | > 300 | > 300 | 
CNC(=O)c1[nH]c2nc(C)nc(Cl)c2c1Br | > 30 | > 30 | 
CCCc1[nH]c2nc(C)ncc2c1Br | 12.4 | 2.2 | 
CC1(C)C(=O)Nc2c(C3CC3)cccc21 | 43.6 | 4.9 | 
CNc1cccc2c1NC(=O)C2(C)C | 12.8 | 0.59 | IC50 [7]: 8.4 µM; IC50 [8]: 0.37 µM; inhibition [9]: 3.2%; inhibition [10]: 14%; inhibition [11]: 60%; inhibition [12]: 58%
CC1(C)C(=O)Nc2ccccc21 | > 300 | 279 | IC50 [4]: 890 µM; IC50 [5]: 50.2 µM
CCCc1[nH]c2nc(C)nc(Cl)c2c1C | > 30 | 9.9 | 
CCc1cccc2c1NC(=O)C2(C)C | > 300 | 11 | 
